Measured values: ChEMBL document CHEMBL4270555, “Synthesis and biological evaluation of magnolol derivatives as melatonergic receptor agonists with potential use in depression” (Eur J Med Chem, 2018)
Active and inactive are the calls of the source. The calls are words filed in the database; no cut-off is given here.

What was measured:
[1] = Drug metabolism in Sprague-Dawley rat plasma assessed as 5'-(1-hydroxyallyl)-5-(1-hydroxypropyl)-2'-((2S,3R,4S,5S,6R)-3,4,5-trihydroxy-6-(hydroxymethyl)tetrahydro-2H-pyran-2-yloxy)biphenyl-2-yl hydrogen sulfate formation at 100 mg/kg, po by UPLC-IT-TOF-MS analysis; format: ADME, organism-based; details: in vivo
How it was run: (§1)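 Rats (n = 6) housed in metabolic cages received 100.0 mg/kg orally; controls received 0.5% CMC-Na. Plasma, urine and faeces were collected and analyzed by LC-IT-TOF-MS on a C18 column at 30 °C. Gradient 5–100% acetonitrile with 0.05% formic acid over 18 min at 0.2 mL/min; positive and negative ion MS/MS.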

[2] = Drug metabolism in Sprague-Dawley rat urine assessed as (2S,3R,4S,5S,6R)-2-(5'-allyl-2'-hydroxy-5-(1-hydroxyallyl)biphenyl-2-yloxy)-6-(hydroxymethyl)tetrahydro-2H-pyran-3,4,5-triol formation at 100 mg/kg, po by UPLC-IT-TOF-MS analysis; format: ADME, organism-based; details: in vivo
How it was run: (§2)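 Male/unspecified SD rats (n = 6) housed individually in metabolic cages, dosed orally at 100.0 mg/kg; controls given 0.5% CMC-Na orally. Plasma, urine and faeces collected. LC-IT-TOF-MS on C18 column at 30 °C, formic acid (0.05%) water/acetonitrile gradient 5–100% B over 18 min, 0.2 mL/min; positive and negative ion modes with automatic MS/MS.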

[3] = Drug metabolism in Sprague-Dawley rat plasma assessed as 5,5'-bis(1-hydroxyallyl)biphenyl-2,2'-diol formation at 100 mg/kg, po by UPLC-IT-TOF-MS analysis; format: ADME, organism-based; details: in vivo; how it was run: as §2
[4] = Drug metabolism in Sprague-Dawley rat urine assessed as (2S,3S,4S,5R,6S)-3,4,5-trihydroxy-6-(5-(1-hydroxyallyl)-5'-(1-hydroxypropyl)-2'-((2S,3R,4S,5S,6R)-3,4,5-trihydroxy-6-(hydroxymethyl)tetrahydro-2H-pyran-2-yloxy)biphenyl-2-yloxy)tetrahydro-2H-pyran-2-carboxylic acid formation at 100 mg/kg, po by UPLC-IT-TOF-MS analysis; format: ADME, organism-based; details: in vivo; how it was run: as §2
[5] = Drug metabolism in Sprague-Dawley rat plasma assessed as 5'-acryloyl-2'-hydroxy-5-propionylbiphenyl-2-yl hydrogen sulfate formation at 100 mg/kg, po by UPLC-IT-TOF-MS analysis; format: ADME, organism-based; details: in vivo; how it was run: as §2
[6] = Drug metabolism in Sprague-Dawley rat plasma assessed as (2S,3S,4S,5R,6S)-3,4,5-trihydroxy-6-(5-(1-hydroxyallyl)-5'-(2-hydroxypropyl)-2'-methoxybiphenyl-2-yloxy)tetrahydro-2H-pyran-2-carboxylic acid formation at 100 mg/kg, po by UPLC-IT-TOF-MS analysis; format: ADME, organism-based; details: in vivo; how it was run: as §1
[7] = Drug metabolism in Sprague-Dawley rat urine assessed as (2S,3S,4S,5R,6S)-6-(5'-allyl-5-(1-hydroxyallyl)-2'-((2S,3R,4S,5S,6R)-3,4,5-trihydroxy-6-(hydroxymethyl)tetrahydro-2H-pyran-2-yloxy)biphenyl-2-yloxy)-3,4,5-trihydroxytetrahydro-2H-pyran-2-carboxylic acid formation at 100 mg/kg, po by UPLC-IT-TOF-MS analysis; format: ADME, organism-based; details: in vivo; how it was run: as §2
Rattus norvegicus [8] = assay: Toxicity in Sprague-Dawley rat assessed as caustic injuries at 2000 mg/kg, po measured over 4 hrs; format: organism-based; details: in vivo
How it was run: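 Following OECD 425, adult SD rats (180–220 g), six per group: vehicle (0.5% CMC-Na) controls, plus males and females given 2000 mg/kg orally. Watched continuously for 4 h for behaviour, breathing, cutaneous, sensory and gastrointestinal signs, then hourly to 24 h and every 6 h for the next 48 h.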

[9] = Drug metabolism in Sprague-Dawley rat feces assessed as (2S,3R,4S,5S,6R)-2-(5,5'-diallyl-2'-methoxybiphenyl-2-yloxy)-6-(hydroxymethyl)tetrahydro-2H-pyran-3,4,5-triol formation at 100 mg/kg, po by UPLC-IT-TOF-MS analysis; format: ADME, organism-based; details: in vivo; how it was run: as §1
[10] = Drug metabolism in Sprague-Dawley rat plasma assessed as 5,5'-diallylbiphenyl-2,2'-diol formation at 100 mg/kg, po by UPLC-IT-TOF-MS analysis; format: ADME, organism-based; details: in vivo; how it was run: as §2
[11] = Drug metabolism in Sprague-Dawley rat urine assessed as (2S,3S,4S,5R,6S)-6-(5,5'-diallyl-2'-methoxybiphenyl-2-yloxy)-3,4,5-trihydroxytetrahydro-2H-pyran-2-carboxylic acid formation at 100 mg/kg, po by UPLC-IT-TOF-MS analysis; format: ADME, organism-based; details: in vivo; how it was run: as §2
[12] = Drug level in Sprague-Dawley rat plasma at 100 mg/kg, po by UPLC-IT-TOF-MS analysis; format: ADME, organism-based; details: in vivo; how it was run: as §1
Mus musculus [13] = assay: Decrease in dopamine level in Kunming mouse hippocampus at 40 mg/kg, po treated for 7 days by HPLC-ECD analysis; format: functional, organism-based
How it was run: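 Male Kunming mice received vehicle or 40 mg/kg for 7 days, then were killed by cervical dislocation and the brain regions dissected on ice. Tissue was homogenized in ice-cold 0.2 M perchloric acid with 0.1 mM EDTA and centrifuged at 15,000 rpm, 20 min, 4 °C. Supernatant was analyzed by HPLC-ECD (+0.50 V; phosphate/octanesulfonate mobile phase, pH 3.0). Results in ng/g, mean ± SEM.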

[14] = Drug metabolism in Sprague-Dawley rat feces assessed as 5,5'-diallyl-2'-hydroxybiphenyl-2-yl hydrogen sulfate formation at 100 mg/kg, po by UPLC-IT-TOF-MS analysis; format: ADME, organism-based; details: in vivo; how it was run: as §1
Mus musculus [15] = assay: Antidepressant activity in Kunming mouse assessed as decrease in immobility duration at 40 mg/kg, po by forced swim test relative to control; format: functional; parameters: scale not given: the % may be the effect or the level left
How it was run: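 Male Kunming mice (18–20 g) given 10, 20 or 40 mg/kg orally; fluoxetine and agomelatine 20 mg/kg as references. Each mouse swam 6 min in a cylinder (25 × 15 cm) holding 10 cm of water at 25 ± 1 °C. Immobility over the last 4 min was scored by video tracking; n = 10, mean ± SEM versus vehicle.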

[16] = Drug metabolism in Sprague-Dawley rat urine assessed as (2S,3S,4S,5R,6S)-3,4,5-trihydroxy-6-(5-(1-hydroxyallyl)-5'-(2-hydroxypropyl)-2'-methoxybiphenyl-2-yloxy)tetrahydro-2H-pyran-2-carboxylic acid formation at 100 mg/kg, po by UPLC-IT-TOF-MS analysis; format: ADME, organism-based; details: in vivo; how it was run: as §2
Rattus norvegicus [17] = assay: Toxicity in Sprague-Dawley rat assessed as change in sensory nervous system responses at 2000 mg/kg, po measured continuously for first 4 hrs followed by measured every hour for next 24 hrs and at 6 hrs intervals for following 48 hrs post dose; format: organism-based; details: in vivo
How it was run: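 Followed OECD 425 in adult SD rats (180–220 g), three groups of six. Vehicle control received 0.5% CMC-Na orally; separate male and female groups received 2000 mg/kg orally. Endpoints observed: behaviour, breathing, cutaneous effects, sensory nervous system responses, gastrointestinal effects and deaths.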

Mus musculus [18] = assay: Increase in ratio of 5-hydroxyindole-3-acetic acid to 5-hydroxytryptamine level in Kunming mouse hippocampus at 40 mg/kg, po treated for 7 days by HPLC-ECD analysis; format: functional, organism-based
How it was run: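 Male Kunming mice (18–20 g) given vehicle or 40 mg/kg for 7 days, then killed by cervical dislocation. Frontal cortex, hippocampus, striatum, hypothalamus and thalamus dissected on ice, homogenized in ice-cold 0.2 M perchloric acid with 0.1 mM EDTA, centrifuged 15,000 rpm, 20 min, 4 °C. Supernatant analysed by HPLC-ECD at +0.50 V; phosphate/octanesulfonate mobile phase pH 3.0 with 12% methanol. Levels in ng/g, mean ± SEM.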

[19] = Drug metabolism in Sprague-Dawley rat feces assessed as 2'-hydroxy-5'-(1-hydroxyallyl)-5-propylbiphenyl-2-yl hydrogen sulfate formation at 100 mg/kg, po by UPLC-IT-TOF-MS analysis; format: ADME, organism-based; details: in vivo; how it was run: as §1

In the case of `C=CCc1ccc(O)c(-c2cc(CC=C)ccc2O[C@@H]2O[C@H](CO)[C@@H](O)[C@H](O)[C@H]2O)c1`, the Drug metabolism [1] is reported as “Metabolite_Notdetected”, the Drug metabolism [2] is reported as “Metabolite_Detected” and the Drug metabolism [3] is reported as “Metabolite_Notdetected”. The Drug metabolism [4] was “Metabolite_Detected”, the Drug metabolism [5] was “Metabolite_Notdetected” and the Drug metabolism [6] was “Metabolite_Notdetected”. For the same molecule, the Drug metabolism [7] was “Metabolite_Detected”, the Activity (Rattus norvegicus [8]) was “Non-Toxic” and the Drug metabolism [9] was “Metabolite_Detected”. The Drug metabolism [10] was “Metabolite_Notdetected”, the Drug metabolism [11] was “Metabolite_Detected” and the Drug uptake [12] was “Active”. For the same molecule, the Activity (Mus musculus [13]) was “Active”, the Drug metabolism [14] was “Metabolite_Detected” and the Activity (Mus musculus [15]) was 37.66%. For the same molecule, the Drug metabolism [16] was “Metabolite_Detected”, the Activity (Rattus norvegicus [17]) was “Non-Toxic” and the Activity (Mus musculus [18]) was “Active”. The Drug metabolism [19] was “Metabolite_Detected”.
